This experiment has as its target T1, Poly [ADP-ribose] polymerase tankyrase-2 (Homo sapiens, UniProt Q9H2K2).
T1 sequence (Q9H2K2 whole entry): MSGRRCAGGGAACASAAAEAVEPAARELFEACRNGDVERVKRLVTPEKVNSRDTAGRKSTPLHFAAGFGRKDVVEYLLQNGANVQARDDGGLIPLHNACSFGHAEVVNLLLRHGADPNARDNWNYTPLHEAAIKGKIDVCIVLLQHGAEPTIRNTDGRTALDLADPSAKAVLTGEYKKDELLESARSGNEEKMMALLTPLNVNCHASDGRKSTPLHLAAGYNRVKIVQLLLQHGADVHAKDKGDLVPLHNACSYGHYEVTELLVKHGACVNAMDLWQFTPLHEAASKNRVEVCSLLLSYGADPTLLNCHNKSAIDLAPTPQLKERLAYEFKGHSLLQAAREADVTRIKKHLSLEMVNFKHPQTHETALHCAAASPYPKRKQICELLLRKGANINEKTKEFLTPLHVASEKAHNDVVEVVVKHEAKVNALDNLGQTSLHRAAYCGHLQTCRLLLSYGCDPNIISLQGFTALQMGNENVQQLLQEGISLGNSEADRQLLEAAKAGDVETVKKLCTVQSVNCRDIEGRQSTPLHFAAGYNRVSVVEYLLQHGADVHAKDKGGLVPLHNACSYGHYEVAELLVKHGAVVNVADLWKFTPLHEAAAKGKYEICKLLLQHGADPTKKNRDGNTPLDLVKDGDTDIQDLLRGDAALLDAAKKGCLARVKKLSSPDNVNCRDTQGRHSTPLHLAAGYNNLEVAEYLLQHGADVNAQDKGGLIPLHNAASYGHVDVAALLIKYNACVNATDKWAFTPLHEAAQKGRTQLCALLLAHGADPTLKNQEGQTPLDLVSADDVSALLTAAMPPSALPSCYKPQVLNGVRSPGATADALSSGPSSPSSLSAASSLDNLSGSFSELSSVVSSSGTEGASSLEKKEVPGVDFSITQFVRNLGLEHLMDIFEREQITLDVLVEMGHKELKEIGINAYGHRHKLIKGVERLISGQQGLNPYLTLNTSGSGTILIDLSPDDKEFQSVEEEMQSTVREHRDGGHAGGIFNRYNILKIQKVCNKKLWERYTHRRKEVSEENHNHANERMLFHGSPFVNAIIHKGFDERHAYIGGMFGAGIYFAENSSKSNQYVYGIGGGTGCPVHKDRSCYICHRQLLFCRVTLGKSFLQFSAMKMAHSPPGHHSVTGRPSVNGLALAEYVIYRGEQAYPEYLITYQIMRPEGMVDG
Briefly: Binding affinity to 6His-tagged TNKS2 PARP domain (947 to 1162) (unknown origin) expressed in Escherichia coli BL21(DE3) by surface plasmon resonance analysis. In short, it runs like this:
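SPR on a Biacore instrument. Running buffer: 20 mM PBS pH 7.4, 0.05% Tween20, 2% DMSO. His-tagged TNKS2 (20 μg/mL in 20 mM PBS pH 7.4) was capture-coupled at 10 μL/min onto a Ni²⁺/NHS doubly preactivated NTA chip, to a target of 5000 RU.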
For orientation: In SPR one partner is held on a chip, and binding of the other changes the refractive index at the surface.

The term Kd denotes the free concentration of one partner at which half of the binding sites on the other are occupied at equilibrium, for simple one-to-one binding. Read a high Kd as a looser complex.

As for `Cc1cc(=O)[nH]c2cc(-c3ccccc3F)ccc12`, the Kd stood at 280 nM.

The values above are taken from ChEMBL document CHEMBL2380224, “Fragment-based ligand design of novel potent inhibitors of tankyrases” (J Med Chem, 2013).
